{"source": "ChEMBL document CHEMBL4043093", "about": "“2-Oxo-3, 4-dihydropyrimido[4, 5-d]pyrimidinyl derivatives as new irreversible pan fibroblast growth factor receptor (FGFR) inhibitors” (Eur J Med Chem, 2017)", "key": {"[1]": {"target": "RAC-beta serine/threonine-protein kinase (Homo sapiens) (UniProt P31751)", "sequence (P31751 whole entry)": "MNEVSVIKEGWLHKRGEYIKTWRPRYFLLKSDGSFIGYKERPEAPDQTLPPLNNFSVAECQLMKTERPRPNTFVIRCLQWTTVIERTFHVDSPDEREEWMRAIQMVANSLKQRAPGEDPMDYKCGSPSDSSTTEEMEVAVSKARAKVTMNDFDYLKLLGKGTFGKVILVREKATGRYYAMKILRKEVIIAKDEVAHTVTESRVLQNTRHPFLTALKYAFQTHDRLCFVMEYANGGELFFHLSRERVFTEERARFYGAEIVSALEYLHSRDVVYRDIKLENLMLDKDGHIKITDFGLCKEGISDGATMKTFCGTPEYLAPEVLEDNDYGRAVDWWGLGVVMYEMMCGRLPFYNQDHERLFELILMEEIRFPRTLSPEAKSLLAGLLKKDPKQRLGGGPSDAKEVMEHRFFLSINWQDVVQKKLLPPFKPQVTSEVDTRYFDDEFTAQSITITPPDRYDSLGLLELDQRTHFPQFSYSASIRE", "test": "Inhibition of wild-type human partial length AKT2 expressed in Escherichia coli BL21 assessed as residual activity at 1000 nM after 30 mins by Kinomescan method relative to control"}, "[2]": {"target": "Tyrosine-protein kinase receptor UFO (Homo sapiens) (UniProt P30530)", "test": "Inhibition of wild-type human partial length AXL (R497 to Y821 residues) expressed in Escherichia coli BL21 assessed as residual activity at 1000 nM after 30 mins by Kinomescan method relative to control"}, "[3]": {"target": "Bone morphogenetic protein receptor type-1A (Homo sapiens) (UniProt P36894)", "sequence (P36894 whole entry, the tested form may be a part)": "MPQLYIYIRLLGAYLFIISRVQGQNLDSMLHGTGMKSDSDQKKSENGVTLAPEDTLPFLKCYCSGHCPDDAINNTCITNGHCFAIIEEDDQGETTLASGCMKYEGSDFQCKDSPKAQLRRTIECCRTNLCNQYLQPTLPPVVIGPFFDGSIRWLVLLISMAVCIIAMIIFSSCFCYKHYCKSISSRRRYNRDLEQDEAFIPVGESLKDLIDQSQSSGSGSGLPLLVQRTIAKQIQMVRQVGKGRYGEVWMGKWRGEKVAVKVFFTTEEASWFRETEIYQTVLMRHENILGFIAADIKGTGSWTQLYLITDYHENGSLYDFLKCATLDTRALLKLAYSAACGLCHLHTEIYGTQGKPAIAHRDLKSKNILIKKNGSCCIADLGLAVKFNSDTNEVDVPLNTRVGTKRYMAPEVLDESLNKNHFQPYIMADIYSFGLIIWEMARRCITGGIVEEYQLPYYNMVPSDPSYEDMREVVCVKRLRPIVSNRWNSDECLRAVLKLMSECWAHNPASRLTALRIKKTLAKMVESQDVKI", "test": "Inhibition of wild-type human partial length BMPR1A (Q214 to I532 residues) expressed in Escherichia coli BL21 assessed as residual activity at 1000 nM after 30 mins by Kinomescan method relative to control"}, "[4]": {"target": "Calcium/calmodulin-dependent protein kinase type 1D (Homo sapiens) (UniProt Q8IU85)", "test": "Inhibition of wild-type human partial length CAMK1D (M1 to K299 residues) expressed in Escherichia coli BL21 assessed as residual activity at 1000 nM after 30 mins by Kinomescan method relative to control"}, "[5]": {"target": "Death-associated protein kinase 1 (Homo sapiens) (UniProt P53355)", "sequence (P53355 whole entry, looked up, the tested form may be a part)": "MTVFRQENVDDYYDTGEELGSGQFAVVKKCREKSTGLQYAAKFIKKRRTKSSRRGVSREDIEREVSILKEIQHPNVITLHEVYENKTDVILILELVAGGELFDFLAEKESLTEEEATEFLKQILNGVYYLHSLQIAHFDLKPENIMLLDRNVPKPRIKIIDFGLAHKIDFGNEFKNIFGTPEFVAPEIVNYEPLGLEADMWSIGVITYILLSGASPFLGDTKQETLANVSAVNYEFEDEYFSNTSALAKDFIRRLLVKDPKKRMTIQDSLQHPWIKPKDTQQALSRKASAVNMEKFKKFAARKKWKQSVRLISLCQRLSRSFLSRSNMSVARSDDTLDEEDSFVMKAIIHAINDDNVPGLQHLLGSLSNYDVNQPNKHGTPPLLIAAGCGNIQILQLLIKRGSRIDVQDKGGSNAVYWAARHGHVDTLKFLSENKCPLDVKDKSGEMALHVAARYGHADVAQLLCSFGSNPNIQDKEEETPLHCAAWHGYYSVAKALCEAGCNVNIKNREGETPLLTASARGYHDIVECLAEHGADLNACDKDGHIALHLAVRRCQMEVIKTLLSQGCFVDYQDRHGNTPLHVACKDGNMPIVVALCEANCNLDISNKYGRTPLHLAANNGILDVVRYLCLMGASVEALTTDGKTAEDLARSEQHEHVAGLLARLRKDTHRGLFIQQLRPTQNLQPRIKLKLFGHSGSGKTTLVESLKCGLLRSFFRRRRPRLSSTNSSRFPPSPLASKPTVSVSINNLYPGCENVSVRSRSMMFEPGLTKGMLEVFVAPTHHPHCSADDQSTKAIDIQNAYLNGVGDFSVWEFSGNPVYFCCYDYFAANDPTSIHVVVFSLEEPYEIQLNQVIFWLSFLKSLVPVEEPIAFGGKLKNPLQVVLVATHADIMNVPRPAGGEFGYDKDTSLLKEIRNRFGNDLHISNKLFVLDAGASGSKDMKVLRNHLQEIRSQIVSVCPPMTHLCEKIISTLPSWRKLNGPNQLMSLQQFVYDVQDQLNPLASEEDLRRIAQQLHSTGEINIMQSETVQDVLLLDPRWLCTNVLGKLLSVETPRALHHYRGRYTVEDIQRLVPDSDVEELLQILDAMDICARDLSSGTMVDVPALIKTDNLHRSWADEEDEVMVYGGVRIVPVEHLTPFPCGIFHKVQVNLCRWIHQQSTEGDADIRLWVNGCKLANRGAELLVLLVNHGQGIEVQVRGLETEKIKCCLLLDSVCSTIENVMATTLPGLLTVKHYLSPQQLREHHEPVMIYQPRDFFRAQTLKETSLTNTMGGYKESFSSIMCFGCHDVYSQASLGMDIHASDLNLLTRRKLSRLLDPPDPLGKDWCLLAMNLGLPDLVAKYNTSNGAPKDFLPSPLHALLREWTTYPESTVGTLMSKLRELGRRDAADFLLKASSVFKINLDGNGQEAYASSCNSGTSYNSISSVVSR", "test": "Inhibition of wild-type human partial length DAPK1 (M1 to F296 residues) expressed in Escherichia coli BL21 assessed as residual activity at 1000 nM after 30 mins by Kinomescan method relative to control"}, "[6]": {"target": "Myotonin-protein kinase (Homo sapiens) (UniProt Q09013)", "test": "Inhibition of wild-type human partial length DMPK (V47 to V415 residues) expressed in Escherichia coli BL21 assessed as residual activity at 1000 nM after 30 mins by Kinomescan method relative to control"}, "[7]": {"target": "Ephrin type-A receptor 1 (Homo sapiens) (UniProt P21709)", "test": "Inhibition of wild-type human partial length EPHA1 (V588 to I913 residues) expressed in Escherichia coli BL21 assessed as residual activity at 1000 nM after 30 mins by Kinomescan method relative to control"}, "[8]": {"target": "Insulin receptor-related protein (Homo sapiens) (UniProt P14616)", "test": "Inhibition of wild-type human partial length INSRR (R950 to E1278 residues) expressed in Escherichia coli BL21 assessed as residual activity at 1000 nM after 30 mins by Kinomescan method relative to control"}, "[9]": {"tested_on": "Mast/stem cell growth factor receptor Kit (Homo sapiens), P10721 [A829P]", "test": "Inhibition of human partial length KIT A829P mutant (I571 to D952 residues) expressed in HEK293 cells assessed as residual activity at 1000 nM after 30 mins by Kinomescan method relative to control", "assay_type": "cell-based", "summary_of_the_method": "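KINOMEscan binding panel of 456 kinases, with the test compound at a single concentration of 1 µM. Read-out is Percent Control.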"}, "[10]": {"target": "Mast/stem cell growth factor receptor Kit (Homo sapiens) (UniProt P10721)", "test": "Inhibition of wild-type human partial length autoinhibited KIT (Y545 to D952 residues) expressed in HEK293 cells assessed as residual activity at 1000 nM after 30 mins by Kinomescan method relative to control", "assay_type": "cell-based"}, "[11]": {"target": "Mitogen-activated protein kinase kinase kinase kinase 3 (Homo sapiens) (UniProt Q8IVH8)", "test": "Inhibition of wild-type human partial length MAP4K3 (M1 to D301 residues) expressed in Escherichia coli BL21 assessed as residual activity at 1000 nM after 30 mins by Kinomescan method relative to control"}, "[12]": {"target": "MAP/microtubule affinity-regulating kinase 4 (Homo sapiens) (UniProt Q96L34)", "sequence (Q96L34 whole entry, the tested form may be a part)": "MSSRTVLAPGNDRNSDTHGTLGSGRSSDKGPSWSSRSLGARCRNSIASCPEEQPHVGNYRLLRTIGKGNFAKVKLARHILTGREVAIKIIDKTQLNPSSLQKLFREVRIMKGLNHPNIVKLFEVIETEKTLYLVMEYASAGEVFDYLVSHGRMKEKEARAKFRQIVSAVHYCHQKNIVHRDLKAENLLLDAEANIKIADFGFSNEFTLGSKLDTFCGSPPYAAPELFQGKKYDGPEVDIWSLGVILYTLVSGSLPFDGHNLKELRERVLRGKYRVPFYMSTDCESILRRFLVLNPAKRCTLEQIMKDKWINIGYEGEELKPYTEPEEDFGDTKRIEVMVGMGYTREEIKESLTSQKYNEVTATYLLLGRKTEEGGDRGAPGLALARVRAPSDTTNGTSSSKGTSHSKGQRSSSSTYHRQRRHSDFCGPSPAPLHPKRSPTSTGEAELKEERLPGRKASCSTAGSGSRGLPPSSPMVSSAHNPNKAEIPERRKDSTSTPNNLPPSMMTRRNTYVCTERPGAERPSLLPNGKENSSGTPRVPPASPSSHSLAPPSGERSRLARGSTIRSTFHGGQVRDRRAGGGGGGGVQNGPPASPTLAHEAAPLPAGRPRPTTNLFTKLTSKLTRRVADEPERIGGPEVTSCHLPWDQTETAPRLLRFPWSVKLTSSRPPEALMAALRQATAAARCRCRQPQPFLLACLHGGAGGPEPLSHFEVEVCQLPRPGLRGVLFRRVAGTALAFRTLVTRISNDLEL", "test": "Inhibition of wild-type human partial length MARK4 (K29 to G340 residues) expressed in Escherichia coli BL21 assessed as residual activity at 1000 nM after 30 mins by Kinomescan method relative to control"}, "[13]": {"target": "Dual specificity mitogen-activated protein kinase kinase 2 (Homo sapiens) (UniProt P36507)", "test": "Inhibition of wild-type human full length MEK2 (M1 to V400 residues) expressed in HEK293 cells assessed as residual activity at 1000 nM after 30 mins by Kinomescan method relative to control", "assay_type": "cell-based", "summary_of_the_method": "(§1)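 Single-concentration screen at 1 µM across a 456-kinase KINOMEscan panel. The read-out is Percent Control for each kinase.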"}, "[14]": {"target": "Mitogen-activated protein kinase 11 (Homo sapiens) (UniProt Q15759)", "test": "Inhibition of wild-type human full length p38-beta (M1 to Q364 residues) expressed in Escherichia coli BL21 assessed as residual activity at 1000 nM after 30 mins by Kinomescan method relative to control"}, "[15]": {"target": "Phosphorylase b kinase gamma catalytic chain, skeletal muscle/heart isoform (Homo sapiens) (UniProt Q16816)", "test": "Inhibition of wild-type human full length PHKG1 (M1 to Y387 residues) expressed in Escherichia coli BL21 assessed as residual activity at 1000 nM after 30 mins by Kinomescan method relative to control", "summary_of_the_method": "as §1"}, "[16]": {"target": "Phosphatidylinositol 5-phosphate 4-kinase type-2 beta (Homo sapiens) (UniProt P78356)", "test": "Inhibition of wild-type human full length PIP5K2B (M1 to T416 residues) expressed in Escherichia coli BL21 assessed as residual activity at 1000 nM after 30 mins by Kinomescan method relative to control", "summary_of_the_method": "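Single-concentration screen at 1 µM against a 456-kinase panel (KINOMEscan). Read-out is Percent Control for each kinase. Across the 403 non-mutant kinases, an S(35) selectivity score was derived as the fraction of kinases with Percent Control < 35.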"}, "[17]": {"target": "Serine/threonine-protein kinase N1 (Homo sapiens) (UniProt Q16512)", "test": "Inhibition of wild-type human partial length PKN1 (E598 to C948 residues) expressed in Escherichia coli BL21 assessed as residual activity at 1000 nM after 30 mins by Kinomescan method relative to control"}, "[18]": {"target": "Serine/threonine-protein kinase PLK2 (Homo sapiens) (UniProt Q9NYY3)", "test": "Inhibition of wild-type human partial length PLK2 (H58 to F354 residues) expressed in HEK293 cells assessed as residual activity at 1000 nM after 30 mins by Kinomescan method relative to control", "assay_type": "cell-based"}, "[19]": {"target": "Ribosomal protein S6 kinase alpha-1 (Homo sapiens) (UniProt Q15418)", "sequence (Q15418 whole entry, the tested form may be a part)": "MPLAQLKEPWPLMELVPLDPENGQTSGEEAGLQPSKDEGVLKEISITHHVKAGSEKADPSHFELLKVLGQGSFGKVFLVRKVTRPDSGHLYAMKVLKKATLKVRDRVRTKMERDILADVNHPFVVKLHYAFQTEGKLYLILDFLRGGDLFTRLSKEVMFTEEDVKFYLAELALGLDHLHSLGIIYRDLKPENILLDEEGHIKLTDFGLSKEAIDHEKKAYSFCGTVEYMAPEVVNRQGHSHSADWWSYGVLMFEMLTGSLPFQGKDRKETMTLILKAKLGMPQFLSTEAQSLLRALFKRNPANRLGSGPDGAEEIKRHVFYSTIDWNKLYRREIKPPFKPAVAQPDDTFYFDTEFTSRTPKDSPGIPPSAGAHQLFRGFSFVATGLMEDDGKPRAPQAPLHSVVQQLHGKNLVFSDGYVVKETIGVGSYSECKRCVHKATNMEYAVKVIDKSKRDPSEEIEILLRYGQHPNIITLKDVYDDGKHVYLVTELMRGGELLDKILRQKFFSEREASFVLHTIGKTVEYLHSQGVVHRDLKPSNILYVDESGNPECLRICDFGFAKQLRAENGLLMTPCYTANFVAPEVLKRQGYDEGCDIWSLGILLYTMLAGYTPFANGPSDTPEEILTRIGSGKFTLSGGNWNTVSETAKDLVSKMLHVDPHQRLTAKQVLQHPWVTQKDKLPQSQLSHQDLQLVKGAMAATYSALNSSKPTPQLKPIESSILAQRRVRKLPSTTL", "test": "Inhibition of wild-type human partial length N-terminal RSK1 Kinase domain 1 (M1 to E388 residues) expressed in Escherichia coli BL21 assessed as residual activity at 1000 nM after 30 mins by Kinomescan method relative to control"}, "[20]": {"target": "Serine/threonine-protein kinase ULK2 (Homo sapiens) (UniProt Q8IYT8)", "sequence (Q8IYT8 whole entry, the tested form may be a part)": "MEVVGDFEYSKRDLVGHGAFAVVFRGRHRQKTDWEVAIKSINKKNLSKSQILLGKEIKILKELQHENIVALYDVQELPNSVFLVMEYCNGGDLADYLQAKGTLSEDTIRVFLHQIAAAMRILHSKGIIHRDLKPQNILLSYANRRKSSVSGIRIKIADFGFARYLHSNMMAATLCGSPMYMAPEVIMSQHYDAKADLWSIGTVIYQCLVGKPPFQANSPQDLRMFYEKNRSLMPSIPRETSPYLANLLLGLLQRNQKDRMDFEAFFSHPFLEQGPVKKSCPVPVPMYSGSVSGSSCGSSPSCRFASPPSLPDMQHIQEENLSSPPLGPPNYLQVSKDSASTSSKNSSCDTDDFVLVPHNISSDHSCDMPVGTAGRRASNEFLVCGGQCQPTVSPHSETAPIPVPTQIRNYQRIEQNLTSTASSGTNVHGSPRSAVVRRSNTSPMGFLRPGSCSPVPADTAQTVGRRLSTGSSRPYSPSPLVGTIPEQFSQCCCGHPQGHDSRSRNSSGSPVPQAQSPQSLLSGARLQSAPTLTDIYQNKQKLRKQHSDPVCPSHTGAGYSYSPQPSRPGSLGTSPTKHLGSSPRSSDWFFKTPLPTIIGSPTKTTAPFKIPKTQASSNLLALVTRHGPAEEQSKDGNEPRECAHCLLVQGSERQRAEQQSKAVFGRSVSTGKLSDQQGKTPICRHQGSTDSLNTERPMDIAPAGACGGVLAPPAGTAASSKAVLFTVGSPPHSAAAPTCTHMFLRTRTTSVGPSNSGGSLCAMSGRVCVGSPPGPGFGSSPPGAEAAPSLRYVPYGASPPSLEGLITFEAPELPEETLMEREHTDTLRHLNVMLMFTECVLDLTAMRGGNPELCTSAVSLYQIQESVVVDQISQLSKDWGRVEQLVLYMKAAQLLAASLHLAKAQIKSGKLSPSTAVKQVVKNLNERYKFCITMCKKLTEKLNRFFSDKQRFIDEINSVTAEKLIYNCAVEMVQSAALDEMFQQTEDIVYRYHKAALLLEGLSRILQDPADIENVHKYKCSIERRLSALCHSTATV", "test": "Inhibition of wild-type human partial length ULK2 (M1 to S301 residues) expressed in HEK293 cells assessed as residual activity at 1000 nM after 30 mins by Kinomescan method relative to control", "assay_type": "cell-based"}, "[21]": {"target": "Mitogen-activated protein kinase kinase kinase 20 (Homo sapiens) (UniProt Q9NYL2)", "test": "Inhibition of wild-type human partial length ZAK (M1 to L331 residues) expressed in Escherichia coli BL21 assessed as residual activity at 1000 nM after 30 mins by Kinomescan method relative to control"}}}
{"compound": "COc1cc(OC)c(Cl)c(N2Cc3cnc(Nc4ccc(F)cc4)nc3N(C3CCN(C(=O)/C=C/CN(C)C)CC3)C2=O)c1Cl", "values": [{"measurement": "Activity", "setting": "[1]", "result": 92, "unit": "%"}, {"measurement": "Activity", "setting": "[2]", "result": 92, "unit": "%"}, {"measurement": "Activity", "setting": "[3]", "result": 100, "unit": "%"}, {"measurement": "Activity", "setting": "[4]", "result": 87, "unit": "%"}, {"measurement": "Activity", "setting": "[5]", "result": 100, "unit": "%"}, {"measurement": "Activity", "setting": "[6]", "result": 100, "unit": "%"}, {"measurement": "Activity", "setting": "[7]", "result": 82, "unit": "%"}, {"measurement": "Activity", "setting": "[8]", "result": 52, "unit": "%"}, {"measurement": "Activity", "setting": "[9]", "result": 30, "unit": "%"}, {"measurement": "Activity", "setting": "[10]", "result": 90, "unit": "%"}, {"measurement": "Activity", "setting": "[11]", "result": 88, "unit": "%"}, {"measurement": "Activity", "setting": "[12]", "result": 87, "unit": "%"}, {"measurement": "Activity", "setting": "[13]", "result": 89, "unit": "%"}, {"measurement": "Activity", "setting": "[14]", "result": 87, "unit": "%"}, {"measurement": "Activity", "setting": "[15]", "result": 92, "unit": "%"}, {"measurement": "Activity", "setting": "[16]", "result": 100, "unit": "%"}, {"measurement": "Activity", "setting": "[17]", "result": 92, "unit": "%"}, {"measurement": "Activity", "setting": "[18]", "result": 100, "unit": "%"}, {"measurement": "Activity", "setting": "[19]", "result": 78, "unit": "%"}, {"measurement": "Activity", "setting": "[20]", "result": 100, "unit": "%"}, {"measurement": "Activity", "setting": "[21]", "result": 98, "unit": "%"}]}
